From ChEMBL document CHEMBL2331545, “Synthesis of antioxidants for prevention of age-related macular degeneration” (J Nat Prod, 2013)
Activity calls are given as the source filed them. No cut-off for these calls is given here.

What was measured:
[1] = Inhibition of A2E photooxidation at 100 uM after 5 mins by reversed-phase HPLC analysis; format: functional
Outline: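 Cell-free assay: A2E (200 µM DMSO stock) added to DPBS, antioxidant from DMSO solution added to 100 µM final. Irradiated at 430 nm (2.8 mW/cm2) for 5 min. Samples diluted with EtOH and analysed by reversed-phase HPLC under dim red light. Percent photooxidation taken as A2E loss relative to unirradiated samples.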

[2] = tested on: ARPE-19; assay: Inhibition of intracellular A2E photooxidation in human ARPE19 cells at 20 uM after 18 days; format: functional, cell-based
Outline: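 ARPE-19 cells (lacking endogenous A2E) grown to confluence for 5 days, then fed 10 µM synthetic A2E for 18 days in medium with 10% FBS. Antioxidant at 20 µM present on days 10–18. Cells washed in DPBS and irradiated at 430 nm (2.8 mW/cm2) for 10 min. Trypsinised, counted, dried, methanol-extracted. A2E quantified by reversed-phase HPLC; loss versus unirradiated cells gave percent photooxidation.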

Structure (SMILES)	inhibition [1]	inhibition [2]
O=c1c(O)c(-c2ccc(O)c(O)c2)oc2c(CN3CCc4cc(O)c(O)cc4C3)c(O)cc(O)c12	Active	Active
O=c1c(O)c(-c2ccc(O)c(O)c2)oc2cc(O)cc(O)c12	Active	Active
O=c1c(O)c(-c2ccc(O)c(O)c2)oc2c(CN3CCOCC3)c(O)cc(O)c12	Active	Active
O=c1c(O)c(-c2ccc(O)c(O)c2)oc2c(CN3CCN(Cc4c(O)cc(O)c5c(=O)c(O)c(-c6ccc(O)c(O)c6)oc45)CC3)c(O)cc(O)c12	Active	Active
CN(CCN(C)Cc1c(O)cc(O)c2c(=O)c(O)c(-c3ccc(O)c(O)c3)oc12)Cc1c(O)cc(O)c2c(=O)c(O)c(-c3ccc(O)c(O)c3)oc12	Active	Active
